The target of one test is D(2) dopamine receptor (Rattus norvegicus, UniProt P61169). The experiment in a line: Displacement of [3H]spiperone from dopamine D2 in rat striatum by liquid scintillation counting. The method in brief:
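Striatal membranes (3 mg fresh tissue) in Tris–HCl with NaCl, KCl, CaCl2, MgCl2, ascorbic acid and pargyline, pH 7.1 at 37 °C. Incubated with [3H]spiperone at 0.4 nM final for 15 min at 37 °C, then filtered on GF/B. Nonspecific binding defined with (+)-butaclamol. IC50 converted to Ki by Cheng–Prusoff.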
For orientation: In a radioligand displacement assay an active substance lowers the binding of a labelled ligand.

Test [1] addresses T1, Adrenergic receptor alpha-2 (Rattus norvegicus, UniProt P22086+P19328+P22909).
T1 sequence (P22086 whole entry): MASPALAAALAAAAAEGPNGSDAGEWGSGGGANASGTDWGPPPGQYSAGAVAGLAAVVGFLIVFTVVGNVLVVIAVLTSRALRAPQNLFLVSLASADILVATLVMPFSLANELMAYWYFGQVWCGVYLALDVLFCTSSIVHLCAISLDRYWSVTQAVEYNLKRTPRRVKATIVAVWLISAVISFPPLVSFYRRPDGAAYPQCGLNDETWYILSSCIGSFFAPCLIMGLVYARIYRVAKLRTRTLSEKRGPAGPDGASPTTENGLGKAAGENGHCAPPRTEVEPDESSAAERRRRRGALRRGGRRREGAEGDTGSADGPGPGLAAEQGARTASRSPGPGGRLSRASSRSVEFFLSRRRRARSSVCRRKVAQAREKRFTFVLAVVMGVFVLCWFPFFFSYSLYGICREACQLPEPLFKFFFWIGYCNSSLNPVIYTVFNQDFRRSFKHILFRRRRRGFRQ
T1 sequence (P19328 whole entry): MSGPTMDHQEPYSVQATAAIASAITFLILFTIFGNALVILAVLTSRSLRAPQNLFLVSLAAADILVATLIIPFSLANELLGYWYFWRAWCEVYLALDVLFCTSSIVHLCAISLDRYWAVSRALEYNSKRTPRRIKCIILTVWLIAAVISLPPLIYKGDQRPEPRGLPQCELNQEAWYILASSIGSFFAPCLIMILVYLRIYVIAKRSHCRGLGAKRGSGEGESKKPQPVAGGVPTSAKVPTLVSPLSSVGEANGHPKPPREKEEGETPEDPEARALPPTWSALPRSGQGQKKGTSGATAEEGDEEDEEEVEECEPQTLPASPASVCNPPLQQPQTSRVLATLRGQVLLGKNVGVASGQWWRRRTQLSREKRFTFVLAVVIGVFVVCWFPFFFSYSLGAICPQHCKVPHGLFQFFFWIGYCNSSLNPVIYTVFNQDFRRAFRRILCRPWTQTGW
T1 sequence (P22909 whole entry): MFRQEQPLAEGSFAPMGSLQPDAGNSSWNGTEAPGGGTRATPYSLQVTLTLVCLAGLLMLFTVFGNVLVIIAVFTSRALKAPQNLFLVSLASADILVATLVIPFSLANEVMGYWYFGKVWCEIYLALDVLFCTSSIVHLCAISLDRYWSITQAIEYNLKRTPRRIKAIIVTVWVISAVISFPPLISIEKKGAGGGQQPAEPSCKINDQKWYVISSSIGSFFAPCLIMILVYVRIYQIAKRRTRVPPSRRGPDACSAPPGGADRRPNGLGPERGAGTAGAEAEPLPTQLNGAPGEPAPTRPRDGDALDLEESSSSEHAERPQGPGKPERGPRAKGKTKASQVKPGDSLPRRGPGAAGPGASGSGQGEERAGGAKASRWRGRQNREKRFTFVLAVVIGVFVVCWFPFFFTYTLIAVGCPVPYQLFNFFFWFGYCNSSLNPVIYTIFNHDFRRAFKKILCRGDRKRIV
As to the kind of experiment: Displacement of [3H]yohimbine from alpha2 adrenergic receptor in rat brain cortex by liquid scintillation counting. Type of test: tissue-based. The essentials: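 Cortical membranes prepared in 5 mM Tris–HCl/5 mM EDTA pH 7.3, washed three times; 10 mg fresh tissue per tube. [3H]yohimbine at 1 nM final, 30 min at 25 °C, GF/B filtration, washed with Tris–HCl/EDTA pH 7.5. Nonspecific binding defined with […]. IC50 converted to Ki by Cheng–Prusoff.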

D(2) dopamine receptor, sequence (P61169 whole entry): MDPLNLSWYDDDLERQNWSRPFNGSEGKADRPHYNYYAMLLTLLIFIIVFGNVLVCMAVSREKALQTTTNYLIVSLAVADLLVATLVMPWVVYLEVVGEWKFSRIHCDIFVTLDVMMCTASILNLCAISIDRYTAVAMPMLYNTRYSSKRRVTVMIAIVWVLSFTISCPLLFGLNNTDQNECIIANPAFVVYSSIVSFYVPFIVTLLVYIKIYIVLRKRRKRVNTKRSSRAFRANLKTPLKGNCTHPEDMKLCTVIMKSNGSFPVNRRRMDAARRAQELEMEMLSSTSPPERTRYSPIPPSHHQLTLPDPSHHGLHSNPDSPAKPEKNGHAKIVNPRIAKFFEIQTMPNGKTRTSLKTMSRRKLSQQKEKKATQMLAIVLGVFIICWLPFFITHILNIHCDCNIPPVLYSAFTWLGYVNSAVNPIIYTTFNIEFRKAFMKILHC

Regarding `CCOC(=O)c1cc2cc(OCCCN3CCN(c4ccc(OC)cc4)CC3)ccc2[nH]1`, the Ki result at D(2) dopamine receptor is “Not Active”; in test [1], 6480 nM.

As for `CCOC(=O)c1cc2cc(OCCCN3CCN(c4cccc(Cl)c4)CC3)ccc2[nH]1`, the values for the Ki entry (at D(2) dopamine receptor; in test [1]) were “Not Active” and 1350 nM, respectively.

Consider `CCOC(=O)c1cc2cc(OCCCN3CCN(Cc4ccc5c(c4)OCO5)CC3)ccc2[nH]1`, for which the inhibitory constant (Ki) entry is “Not Active” at D(2) dopamine receptor and 231 nM in test [1].

The Ki is the equilibrium dissociation constant of an inhibitor or competing ligand from its target. Low values mean tighter binding, high ones weaker binding.
